According to ChEMBL document CHEMBL1156119 (J Med Chem, 2009):
Calls of active or inactive are those of the source. The calls are words filed in the database; no cut-off is given here.

Experiments:
SMB [1] = test: Antiprion activity against Scrapie prion protein-mediated scrapie in mouse SMB cells assessed as remaining PrP-Sc level at 20 uM after 5 days by Bradford assay relative to control; format: cell-based
Procedure, shortened: (§1)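 SMB scrapie-infected mouse cells, non-neuronal, in medium 199 with 10% newborn calf and 5% fetal calf serum, seeded at 3 × 10⁴ cells/well and attached for 24 h. Compound DMSO stocks were diluted via HBSS into medium and applied for 5 days. Lysates of ~30-40 μg protein/well were dot-blotted, digested with proteinase K at 75 μg mL⁻¹ (1 h, 37 °C) and denatured in 1.8 M guanidine thiocyanate. Read-out was %PrP^Sc versus DMSO-only control, in triplicate.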

[2] = Antiprion activity against Scrapie prion protein-mediated scrapie in mouse SMB cells assessed as remaining PrP-Sc level after 5 days by Bradford assay; format: cell-based; conditions: 120 h
Procedure, shortened: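 Same SMB dot-blot protocol with 5-day exposure. Compounds were rescreened over a range of concentrations to fit an EC₅₀ from dose-response curves. Each determination was run in triplicate, in at least two independent experiments. PrP^Sc was measured relative to an untreated DMSO-only control.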

SMB [3] = test: Antiprion activity against Scrapie prion protein-mediated scrapie in mouse SMB cells assessed as remaining PrP-Sc level at 1 uM after 5 days by Bradford assay relative to control; format: cell-based
Procedure, shortened: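 Compound DMSO stocks were diluted via HBSS into medium and applied for 5 days. Lysates of ~30-40 μg protein/well were dot-blotted, digested with proteinase K at 75 μg mL⁻¹ (1 h, 37 °C) and denatured in 1.8 M guanidine thiocyanate. Read-out was %PrP^Sc versus DMSO-only control, in triplicate.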

SMB [4] = test: Antiprion activity against Scrapie prion protein-mediated scrapie in mouse SMB cells assessed as remaining PrP-Sc level at 10 uM after 5 days by Bradford assay relative to control; format: cell-based; procedure, shortened: as §1
[5] = Cytotoxicity against mouse SMB cells at 20 uM after 5 days by MTT assay; format: cell-based; conditions: 120 h
Procedure, shortened: (§2)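 SMB cells were seeded at 3 × 10⁴ cells/well and attached for 24 h. Compound was added from DMSO stock diluted through HBSS into the medium, and cells were exposed for 5 days. Viability was read by MTT assay following the standard reagent protocol.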

SMB [6] = test: Antiprion activity against Scrapie prion protein-mediated scrapie in mouse SMB cells by dot blot analysis; format: cell-based; procedure, shortened: as §1
[7] = target: Major prion protein (Mus musculus) (UniProt P04925); test: Binding affinity to mouse PrP up to 40 uM by surface plasmon resonance assay
Major prion protein (Mus musculus), sequence (P04925 whole entry): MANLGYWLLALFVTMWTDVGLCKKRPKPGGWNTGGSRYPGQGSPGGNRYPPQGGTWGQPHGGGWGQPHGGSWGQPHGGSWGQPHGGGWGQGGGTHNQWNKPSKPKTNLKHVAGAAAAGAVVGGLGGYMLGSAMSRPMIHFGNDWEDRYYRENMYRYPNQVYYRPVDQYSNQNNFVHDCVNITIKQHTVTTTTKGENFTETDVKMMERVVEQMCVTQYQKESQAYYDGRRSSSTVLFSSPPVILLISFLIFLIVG

[8] = target: Major prion protein (Homo sapiens) (UniProt P04156); test: Binding affinity to human PrP up to 40 uM by surface plasmon resonance assay
SMB [9] = test: Antiprion activity against Scrapie prion protein-mediated scrapie in mouse SMB cells assessed as remaining PrP-Sc level at 24 uM after 5 days by Bradford assay relative to control; format: cell-based
[10] = Antiprion activity against Scrapie prion protein-mediated scrapie in mouse ScNB cells assessed as PrP-res accumulation after 4 days by immunoblotting; format: cell-based; conditions: 96 h
[11] = Cytotoxicity against mouse SMB cells at 10 uM after 5 days by MTT assay; format: cell-based; conditions: 120 h; procedure, shortened: as §2

SMILES | EC50 [2] [nM] | Activity (SMB [3]) [%] | Remaining PrP-Sc level (SMB [4]) [%] | other results
Cn1cc(C(=O)C(=O)Nc2ccccc2)c2ccccc21 | 6900 | – | – | Remaining PrP-Sc level (SMB [1]): 81.4%
COc1cc(NC(=O)C(=O)c2c[nH]c3ccccc23)ncn1 | 680 | 23 | – | –
O=C(Nc1cccc(Cl)c1)C(=O)c1c[nH]c2ccccc12 | 1510 | – | 40 | –
O=C(Nc1ccc(F)c(F)c1)C(=O)c1c[nH]c2ccccc12 | 320 | 1.4 | – | –
Cc1[nH]c2ccccc2c1C(=O)C(=O)NC1CCCCC1 | – | – | – | Remaining PrP-Sc level (SMB [1]): 102%; Activity [5]: Toxic
O=C(Nc1ccc(Cl)cc1)C(=O)c1c[nH]c2ccccc12 | 65 | 5.9 | – | –
CSc1ccc(CNC(=O)C(=O)c2c[nH]c3ccccc23)cc1 | 40 | 5.6 | – | –
Cn1cc(C(=O)C(=O)Nc2ccc(O)cc2)c2ccccc21 | 3770 | – | 47.3 | –
O=C(Nc1ccc(F)nc1)C(=O)c1c[nH]c2ccccc12 | 1210 | 52.3 | – | Activity (SMB [6]): Dose-dependent effect
COc1ccc(NC(=O)C(=O)c2c[nH]c3ccccc23)cc1 | 11 | 6.7 | – | Activity [7]: inactive; Activity [8]: inactive
O=C(Nc1ccc(N2CCOCC2)cc1)C(=O)c1c[nH]c2ccccc12 | 9 | 4.6 | – | Activity (SMB [6]): Dose-dependent effect
O=C(Nc1cccc(F)c1)C(=O)c1c[nH]c2ccccc12 | 640 | 27.1 | – | Activity [7]: inactive; Activity [8]: inactive
Cc1[nH]c2ccccc2c1C(=O)C(=O)Nc1ccccc1 | – | – | 41.6 | –
Cc1ccc(NC(=O)C(=O)c2c[nH]c3ccccc23)cc1C | 1200 | 48.7 | – | –
CC(=O)c1cccc(NC(=O)C(=O)c2c[nH]c3ccccc23)c1 | – | – | 98.8 | –
O=C(NCc1ccc(Oc2ccccc2)cc1)C(=O)c1c[nH]c2ccccc12 | 1030 | – | 17.5 | –
Cc1csc(NC(=O)C(=O)c2c[nH]c3ccccc23)n1 | – | – | 105 | –
COc1ccc(NC(=O)C(=O)c2c[nH]c3ccccc23)cn1 | 120 | 4.9 | – | –
O=C(Nc1cccnc1)C(=O)c1c[nH]c2ccccc12 | 1660 | – | 8 | –
Cc1[nH]c2ccccc2c1C(=O)C(=O)Nc1cccc2c(O)cccc12 | – | – | – | Activity [5]: Toxic

SMILES | EC50 [2] [nM] | Activity (SMB [3]) [%] | Remaining PrP-Sc level (SMB [4]) [%] | other results
Cn1cc(C(=O)C(=O)Nc2cnc3ccccc3c2)c2ccccc21 | – | – | – | Remaining PrP-Sc level (SMB [1]): 102%; Activity [5]: Toxic
Cc1[nH]c2ccccc2c1C(=O)C(=O)Nc1cccc(Oc2ccccc2)c1 | – | – | 103 | –
Cn1cc(C(=O)C(=O)Nc2cccc(C#N)c2)c2ccccc21 | – | – | – | Remaining PrP-Sc level (SMB [1]): 91.2%; Activity [5]: Toxic
COc1cc(NC(=O)C(=O)c2cn(C)c3ccccc23)ncn1 | – | – | 86.4 | –
O=C(Nc1ccc(O)cc1)C(=O)c1c[nH]c2ccccc12 | 240 | 17.8 | – | Activity [7]: inactive; Activity [8]: inactive
CN(C(=O)C(=O)c1c[nH]c2ccccc12)c1ccccc1 | – | – | – | Activity (SMB [9]): 127%
Cc1[nH]c2ccccc2c1C(=O)C(=O)Nc1cnc2ccccc2c1 | – | – | – | Remaining PrP-Sc level (SMB [1]): 87.6%; Activity [5]: Toxic
O=C(Nc1ccccc1)C(=O)c1c[nH]c2ccccc12 | 320 | 19.5 | – | Activity [7]: inactive; Activity [8]: inactive
O=C(Nc1ccc(N2CCCCC2)cc1)C(=O)c1c[nH]c2ccccc12 | 72 | 6.5 | – | Activity (SMB [6]): Dose-dependent effect
Cc1[nH]c2ccccc2c1C(=O)C(=O)NCc1ccco1 | – | – | – | Remaining PrP-Sc level (SMB [1]): 83%; Activity [5]: Toxic
COc1ccccc1NC(=O)C(=O)c1c[nH]c2ccccc12 | – | – | 140 | Activity [5]: Toxic
Cn1cc(C(=O)C(=O)N2CCCCC2)c2ccccc21 | – | – | 131 | Activity [5]: Toxic
O=C(Nc1cccc(CO)c1)C(=O)c1c[nH]c2ccccc12 | 14800 | – | 17.6 | –
COc1cccc(NC(=O)C(=O)c2cn(C)c3ccccc23)c1 | 4730 | – | – | Remaining PrP-Sc level (SMB [1]): 61.8%
CN(C)c1ccc(NC(=O)C(=O)c2c[nH]c3ccccc23)cc1 | 26 | 7.2 | – | –
O=C(Nc1cccc(O)c1)C(=O)c1c[nH]c2ccccc12 | 820 | 52.4 | – | –
O=C(Nc1ccc(-n2cccn2)cc1)C(=O)c1c[nH]c2ccccc12 | 1 | 7 | – | –
Cn1cc(C(=O)C(=O)Nc2cccc(Oc3ccccc3)c2)c2ccccc21 | – | – | 169 | Activity [5]: Toxic
Cn1cc(C(=O)C(=O)NCc2cccnc2)c2ccccc21 | – | – | 117 | –
COc1ccc(CNC(=O)C(=O)c2c[nH]c3ccccc23)cc1OC | 520 | 19.3 | – | –

SMILES | EC50 [2] [nM] | Activity (SMB [3]) [%] | Remaining PrP-Sc level (SMB [4]) [%] | other results
O=C(Nc1ccc(-c2cnco2)cc1)C(=O)c1c[nH]c2ccccc12 | 19 | 16.8 | – | –
O=C(Nc1ccc(F)cc1)C(=O)c1c[nH]c2ccccc12 | 64 | 10.3 | – | –
COc1cccc(NC(=O)C(=O)c2c[nH]c3ccccc23)c1 | 230 | – | 17.5 | Activity [7]: inactive; Activity [8]: inactive
Cc1cccc(NC(=O)C(=O)c2c[nH]c3ccccc23)c1 | 6350 | – | 21.7 | –
O=C(Nc1ccc(-n2cccc2)cc1)C(=O)c1c[nH]c2ccccc12 | 6 | 17.1 | – | –
COc1cc(/C=C/C(=O)CC(=O)/C=C/c2ccc(O)c(OC)c2)ccc1O [CURCUMIN] | 950 | – | – | EC50 [10]: 10 nM
CCOc1ccc(CNC(=O)C(=O)c2c[nH]c3ccccc23)cc1 | 60 | 6.5 | – | –
COc1ccc(NC(=O)C(=O)c2cn(C)c3ccccc23)cc1 | 68 | 11.6 | – | –
CCc1cccc(NC(=O)C(=O)c2c[nH]c3ccccc23)c1 | 12100 | – | 37.9 | –
O=C(Nc1cccc(-c2cnco2)c1)C(=O)c1c[nH]c2ccccc12 | 530 | – | 16.8 | –
O=C(Nc1ccc(C(F)(F)F)cc1)C(=O)c1c[nH]c2ccccc12 | 290 | 6.1 | – | –
O=C(Nc1ccc(OC(F)(F)F)cc1)C(=O)c1c[nH]c2ccccc12 | 380 | 6.7 | – | –
CC(C)NC(=O)C(=O)c1c[nH]c2ccccc12 | – | – | – | Remaining PrP-Sc level (SMB [1]): 74.9%; Activity [5]: Toxic; Activity [11]: Toxic
Cn1cc(C(=O)C(=O)N2CCOCC2)c2ccccc21 | – | – | – | Remaining PrP-Sc level (SMB [1]): 100%
O=C(Nc1cnc2ccccc2c1)C(=O)c1c[nH]c2ccccc12 | 170 | 41.3 | – | Activity [7]: inactive; Activity [8]: inactive
Cn1cc(C(=O)C(=O)NCc2ccccc2)c2ccccc21 | – | – | 148 | –
Cn1cc(C(=O)C(=O)Nc2cccc3ccccc23)c2ccccc21 | – | – | – | Remaining PrP-Sc level (SMB [1]): 121%
Cc1ccc(NC(=O)C(=O)c2c[nH]c3ccccc23)cc1 | 130 | 4.1 | – | –
